# Results gathered from unrelated publications.
# Each line is one published result; the experiments were not run side by side.
# Target: Mitogen-activated protein kinase 9 (MAPK9, Homo sapiens, UniProt P45984)
Compound,assay,setting,remaining binding [%]
CCC(=N\O)/C(C)=C/c1ccc(F)cc1,"cell-free assay, competition with immobilised ligand",1 µM,92
COC(=O)Nc1nc2ccc(C(=O)c3ccccc3)cc2[nH]1,"cell-free assay, competition with immobilised ligand",10 µM,9.6
CN(CCCC(F)(F)F)c1nccc(-c2cnn3ncccc23)n1,binding,1 µM,90
C[C@@H]1CN(c2ccc3ncc(-c4ccc5[nH]nc(C6CC6)c5c4)n3n2)C[C@H](C)O1,"binding, competition with immobilised ligand",0.5 µM,50
N#Cc1ccccc1CSc1nnc2c(n1)[nH]c1ccccc12,"binding, competition with immobilised ligand",10 µM,90
CCC(=O)N[C@H]1CC[C@@H](C(=O)N(C)c2ccc(-c3nc4ccccc4o3)cc2)C1,"cell-free assay, competition with immobilised ligand",1 µM,79
C[C@H]1CCN(c2nccc(-c3cnn4ncccc34)n2)C1,binding,1 µM,60
CCOCCn1cc(C(=O)Nc2ccc(-n3nc(-c4cccnc4)cc3C(F)(F)F)cn2)ccc1=O,"cell-free assay, competition with immobilised ligand",1 µM,97
Cc1cnc(Nc2ccc(C(=O)N3CCC(N4CCCC4)CC3)cc2)nc1-c1cc2ccccc2s1,"binding, competition with immobilised ligand",1 µM,14
O=C(NCC1CCOCC1)c1n[nH]cc1NC(=O)c1c(F)cccc1F,"binding, competition with immobilised ligand",1 µM,57
CN(C)c1nccc(-c2cnc3ncccn23)n1,binding,1 µM,60
O=C(NCCCN1CCOCC1)c1ccc(Nc2nccc(-c3cc4ccccc4s3)n2)cc1,"binding, competition with immobilised ligand",1 µM,33
CN(C(=O)c1ccccc1)c1cc(N(C)c2ccc3c(c2)CCc2ccc(C(=O)NCCN4CCOCC4)cc2C3=O)ccc1F,"cell-free assay, competition with immobilised ligand",1 µM,100
CN(c1nccc(-c2cnn3ncccc23)n1)C1CC1,binding,1 µM,100
CCS(=O)(=O)c1cc2cc(C[C@@](O)(CC(C)(C)c3ccc(F)cc3C(N)=O)C(F)(F)F)[nH]c2cn1,"cell-free assay, competition with immobilised ligand",1 µM,84
COc1cnc(Nc2cccc(S(N)(=O)=O)c2)nc1N1CCN(c2ccccc2)C(=O)C1,"binding, competition with immobilised ligand",1 µM,69
